# From article PMC8963331 (Toxicological Sciences, 2022)
# Entries after “also recorded” stand apart in the source; their conditions may differ. Marks after values point to notes of the source that are not given here.
# Legend:
# [1] = Human plasma protein binding; assay type: in vitro ADME
# [2] = system: JAK1, JAK2, JAK3, and TYK2; assay: Human cellular JAK IC50; assay type: cell-based; details: corrected with human plasma protein binding of 85.4%
# mouse colitis model = details: ref Sandborn et al., 2020; cited from earlier work
# [3] = system: Crl:CD Sprague Dawley (SD) rats; assay: Rat 4-, 13-, 26-week repeat-dose general toxicity studies; assay type: in vivo
# Method in brief: (§1)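 Crl:CD Sprague Dawley rats, 7–8 weeks old at start, dosed daily by oral gavage (10 ml/kg) at 0 (vehicle), 30, 100 or 1000 mg/kg/day for 4, 13 or 26 weeks. n = 10/sex/group, plus 4-week dose-free recovery (n = 5/sex). Rats fasted overnight. Hematology, coagulation and clinical chemistry sampled at baseline, end of dosing and end of recovery. Sexes pooled; treated groups compared with vehicle; variance homogeneity by […] Levene test.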
# [4] = as above; assay type: in vivo; details: both, Sprague-Dawley (Crl:CD), rat, in vivo, oral
# Method in brief: as §1
# [5] = system: Crl:CD Sprague Dawley (SD) rats; assay: Rat fertility and early embryonic development; assay type: in vivo; details: for Fertility index / Mating index / Pregnancy rate / Females mated: rat FEED; for Females mated: 22 females paired
# [6] = Rat fertility and early embryonic development; assay type: in vivo; details: both, Sprague-Dawley (Crl:CD), rat, in vivo, oral
# [7] = Rabbit embryo–fetal development; assay type: in vivo; details: female, rabbit, in vivo, oral
# Method in brief: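 Time-mated female rabbits, 6–8 months old at dosing start, gavaged daily (10 ml/kg) with vehicle or 10, 30 or 60 mg/kg/day test compound over GDs 7–19; n = 22/group plus a toxicokinetic group. Cesarean-section endpoints: corpora lutea, implantation sites, preimplantation loss, resorptions. Fetuses weighed and examined externally, viscerally and, after evisceration and Alizarin Red S staining, skeletally. Fetal weights analysed by ANCOVA with Dunnett's test, litter size as covariate.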
# [8] = Rat embryo–fetal development; assay type: in vivo; details: female, rat, in vivo, oral
# Method in brief: (§2)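 Time-mated female Crl:CD Sprague Dawley rats, 10–12 weeks old at dosing start, gavaged daily (10 ml/kg) with 0 (vehicle), 30, 100 or 1000 mg/kg/day test compound on GDs 6–17; n = 22/group plus a toxicokinetic group. Cesarean-section counts: corpora lutea, implantation sites, preimplantation loss, resorptions. Fetuses weighed and checked for external, visceral and skeletal (Alizarin Red S, after evisceration) abnormalities. Fetal weights compared by ANCOVA/Dunnett with litter size as covariate.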
# Time-mated female rats = assay: Rat embryo–fetal development; assay type: in vivo; details: for Corpora lutea (mean ± SD) / Implantation sites (mean ± SD) / Preimplantation loss (mean ± SD) / Total resorptions (mean ± SD) / Females with live fetuses / Pregnant females: rat EFD; for Females with live fetuses / Pregnant females: 22 total females
# Method in brief: as §2
# [9] = Dog repeat-dose toxicity studies: plasma toxicokinetics; assay type: in vivo
# [10] = Rabbit EFD study: maternal and fetal plasma toxicokinetics; assay type: in vivo
# [11] = rat, 4 weeks, 1000 mg/kg/day, reversible
# [12] = rat, 13 weeks, 1000 mg/kg/day, reversible
# [13] = rat, 26 weeks, 1000 mg/kg/day, reversible
# [14] = maternal rabbit, GD 19, 30 and 60 mg/kg/day
smiles,measurement,setting,value
"Cc1cc(Nc2cc3ncccc3c(N[C@@H]3C[C@H]4CC[C@@H](C3)N4CCC#N)n2)n[nH]1 [izencitinib, Izencitinib]",fraction unbound,[1],0.146
same,"human cellular JAK IC50 range, human plasma protein binding corrected",[2],87.18 to 550.1 ng/mL
same,JAK inhibitor-associated splenic natural killer (NK) cell reductions,mouse colitis model,spared
same,organ weights and microscopic findings in male reproductive tissues,"[3]; rat repeat-dose studies, up to highest tested doses",no microscopic findings
same,effects on lipid levels,"[3]; rat repeat-dose toxicity studies, any dose",no effects
same,"spleen weight, change","[3]; rat, 100 mg/kg/day",0.87 ×
same,"spleen weight, change","[3]; rat, 1000 mg/kg/day",0.78–0.86 ×
same,no observed adverse effect level,"[3]; rat, 4 weeks",1000^c mg/kg/day
same,"platelet counts, change","[3]; rat, 4 weeks, 100 mg/kg/day, reversible",1.1 ×
same,"lymphocyte counts, change",[3]; [11],0.64 ×
same,"platelet counts, change",[3]; [11],1.2 ×
same,"white blood cell counts, change",[3]; [11],0.66 ×
same,changes in red blood cell parameters,"[3]; rat, 4 weeks, any dose",No changes
same,no observed adverse effect level,"[3]; rat, 13 weeks",1000^c mg/kg/day
same,"lymphocyte counts, change","[3]; rat, 13 weeks, 100 mg/kg/day, reversible",0.78 ×
same,"hemoglobin levels, change","[3]; rat, 13 weeks, 1000 mg/kg/day, end of dosing",0.97 ×
same,"hemoglobin levels, change","[3]; rat, 13 weeks, 1000 mg/kg/day, end of recovery period",0.95 ×
same,"lymphocyte counts, change",[3]; [12],0.64 ×
same,"platelet counts, change",[3]; [12],1.2 ×
same,"red blood cell counts, change",[3]; [12],0.96 ×
same,"white blood cell counts, change",[3]; [12],0.74 ×
same,"platelet counts, change","[3]; rat, 26 weeks, 1000 mg/kg/day",1.1 ×
same,"white blood cell counts, change","[3]; rat, 26 weeks, 1000 mg/kg/day",0.68 ×
same,"incidence of minimally decreased lymphoid cellularity, females",[3]; [13],1 of 10
same,"incidence of minimally decreased lymphoid cellularity, males",[3]; [13],4 of 10
same,"hemoglobin levels, change","[3]; rat, 26 weeks, all dose levels",0.95 ×
same,"effects on food consumption, ophthalmic evaluations, clinical chemistry, urinalysis","[3]; rat, all repeat-dose studies",no effects
same,changes in reticulocyte levels,"[3]; rat, any dose, 3 studies",No changes
same,effects on neutrophils,"[3]; rat, any dose, 3 studies",No izencitinib-related effects
same,changes in coagulation parameters,"[3]; rat, any dose, all 3 studies",no changes
same,"other changes in organ weights or microscopic effects, including GI tissues","[3]; rat, up to 1000 mg/kg/day, all studies",No other changes
same,tolerability,"[3]; rat, up to highest tested dose 1000 mg/kg/day, 4-, 13-, 26-week studies",well-tolerated
same,NOAEL at 26 weeks,[4],1000 mg/kg/day
same,Fertility index,[5]; 30 mg/kg/day oral,90.9%
same,Mating index,[5]; 30 mg/kg/day oral,100.0%
same,Pregnancy rate,[5]; 30 mg/kg/day oral,90.9%
same,Females mated,[5]; 30 mg/kg/day oral,22 n
same,Females mated,[5]; 100 mg/kg/day oral,21 n
same,Fertility index,[5]; 1000 mg/kg/day oral,95.2%
same,Mating index,[5]; 1000 mg/kg/day oral,95.5%
same,Pregnancy rate,[5]; 1000 mg/kg/day oral,90.9%
same,Females mated,[5]; 1000 mg/kg/day oral,21 n
same,effect on male or female fertility,"[5]; rat, up to 1000 mg/kg/day",did not affect; also recorded: No effects
same,NOAEL,[6],1000 mg/kg/day
same,NOAEL,[7],60 mg/kg/day
same,NOAEL,[8],1000 mg/kg/day
same,Corpora lutea (mean ± SD),Time-mated female rats; 30 mg/kg/day oral GDs 6–17,14 ± 2.0
same,Implantation sites (mean ± SD),Time-mated female rats; 30 mg/kg/day oral GDs 6–17,14 ± 2.0
same,Preimplantation loss (mean ± SD),Time-mated female rats; 30 mg/kg/day oral GDs 6–17,1.0 ± 0.9
same,Total resorptions (mean ± SD),Time-mated female rats; 30 mg/kg/day oral GDs 6–17,0 ± 0.6
same,Females with live fetuses,Time-mated female rats; 30 mg/kg/day oral GDs 6–17,22
same,Pregnant females,Time-mated female rats; 30 mg/kg/day oral GDs 6–17,22
same,Corpora lutea (mean ± SD),Time-mated female rats; 100 mg/kg/day oral GDs 6–17,14 ± 2.3
same,Implantation sites (mean ± SD),Time-mated female rats; 100 mg/kg/day oral GDs 6–17,13 ± 1.8
same,Preimplantation loss (mean ± SD),Time-mated female rats; 100 mg/kg/day oral GDs 6–17,1.0 ± 1.2
same,Total resorptions (mean ± SD),Time-mated female rats; 100 mg/kg/day oral GDs 6–17,0 ± 0.7
same,Females with live fetuses,Time-mated female rats; 100 mg/kg/day oral GDs 6–17,22
same,Pregnant females,Time-mated female rats; 100 mg/kg/day oral GDs 6–17,22
same,Corpora lutea (mean ± SD),Time-mated female rats; 1000 mg/kg/day oral GDs 6–17,14 ± 1.7
same,Implantation sites (mean ± SD),Time-mated female rats; 1000 mg/kg/day oral GDs 6–17,13 ± 1.9
same,Preimplantation loss (mean ± SD),Time-mated female rats; 1000 mg/kg/day oral GDs 6–17,1.0 ± 1.0
same,Total resorptions (mean ± SD),Time-mated female rats; 1000 mg/kg/day oral GDs 6–17,0 ± 1.1
same,Females with live fetuses,Time-mated female rats; 1000 mg/kg/day oral GDs 6–17,22
same,Pregnant females,Time-mated female rats; 1000 mg/kg/day oral GDs 6–17,22
same,effects on cesarean section parameters,"Time-mated female rats; rat, all doses",no effects
same,"fetal external, visceral, or skeletal malformations","Time-mated female rats; rat, all doses",no observations
same,nonclinical:clinical systemic AUC margin at the NOAEL,"[9]; dog 39-week study, 30 mg/kg/day, vs human 300 mg QD",8 fold
same,Mean Cave,"[9]; dog female, 10 mg/kg/day oral, 4 weeks, last day of dosing",1.90 ng/mL
same,Mean Cave,"[9]; dog female, 10 mg/kg/day oral, 13 weeks, last day of dosing",1.53 ng/mL
same,Mean Cave,"[9]; dog female, 10 mg/kg/day oral, 39 weeks, last day of dosing",3.11 ng/mL
same,Mean Cave,"[9]; dog female, 30 mg/kg/day oral, 4 weeks, last day of dosing",14.8 ng/mL
same,Mean Cave,"[9]; dog female, 30 mg/kg/day oral, 13 weeks, last day of dosing",10.8 ng/mL
same,Mean Cave,"[9]; dog female, 30 mg/kg/day oral, 39 weeks, last day of dosing",20.5 ng/mL
same,Mean Cave,"[9]; dog female, 100 mg/kg/day oral, 13 weeks, last day of dosing",96.7 ng/mL
same,Mean Cave,"[9]; dog female, 100 mg/kg/day oral, 39-week study, week 28 (day 197)",131 ng/mL
same,Mean Cave,"[9]; dog male, 10 mg/kg/day oral, 4 weeks, last day of dosing",2.30 ng/mL
same,Mean Cave,"[9]; dog male, 10 mg/kg/day oral, 13 weeks, last day of dosing",1.61 ng/mL
same,Mean Cave,"[9]; dog male, 10 mg/kg/day oral, 39 weeks, last day of dosing",2.08 ng/mL
same,Mean Cave,"[9]; dog male, 30 mg/kg/day oral, 4 weeks, last day of dosing",19.1 ng/mL
same,Mean Cave,"[9]; dog male, 30 mg/kg/day oral, 13 weeks, last day of dosing",12.5 ng/mL
same,Mean Cave,"[9]; dog male, 30 mg/kg/day oral, 39 weeks, last day of dosing",15.9 ng/mL
same,Mean Cave,"[9]; dog male, 100 mg/kg/day oral, 13 weeks, last day of dosing",190 ng/mL
same,Mean Cave,"[9]; dog male, 100 mg/kg/day oral, 39-week study, week 28 (day 197)",69.6 ng/mL
same,plasma Cave:protein-corrected JAK IC50 ratio,"[9]; dog, 10 mg/kg/day",< 1 ×
same,plasma Cave:uncorrected JAK IC50 ratio,"[9]; dog, 10 mg/kg/day",< 1 ×
same,plasma Cave:protein-corrected JAK IC50 ratio,"[9]; dog, 30 mg/kg/day",< 1 ×
same,plasma Cave:uncorrected JAK IC50 ratio,"[9]; dog, 30 mg/kg/day",1 ×
same,time within the therapeutic range,"[9]; dog, 30 mg/kg/day",6 to 9 h
same,plasma Cave:protein-corrected JAK IC50 ratio,"[9]; dog, 100 mg/kg/day",1–2 ×
same,plasma Cave:uncorrected JAK IC50 ratio,"[9]; dog, 100 mg/kg/day",7–11 ×
same,time at supratherapeutic plasma concentrations,"[9]; dog, 100 mg/kg/day, all studies",up to 24 h
same,plasma Cave:uncorrected JAK IC50 ratio,"[9]; dog, ≥100 mg/kg/day",≥ 7 ×
same,plasma Cave:protein-corrected JAK IC50 ratio,"[10]; maternal rabbit, 10 mg/kg/day",< 1 ×
same,plasma Cave:uncorrected JAK IC50 ratio,"[10]; maternal rabbit, 10 mg/kg/day",< 1 ×
same,Mean Cave,"[10]; maternal rabbit, GD 7, 10 mg/kg/day oral",0.365 ng/mL
same,Mean Cave,"[10]; maternal rabbit, GD 7, 30 mg/kg/day oral",3.28 ng/mL
same,Mean Cave,"[10]; maternal rabbit, GD 7, 60 mg/kg/day oral",21.8 ng/mL
same,Mean Cave,"[10]; maternal rabbit, GD 19, 10 mg/kg/day oral",0.754 ng/mL
same,plasma Cave:uncorrected JAK IC50 ratio,"[10]; maternal rabbit, GD 19, 30 mg/kg/day",1 ×
same,Mean Cave,"[10]; maternal rabbit, GD 19, 30 mg/kg/day oral",18.7 ng/mL
same,plasma Cave:uncorrected JAK IC50 ratio,"[10]; maternal rabbit, GD 19, 60 mg/kg/day",6 ×
same,Mean Cave,"[10]; maternal rabbit, GD 19, 60 mg/kg/day oral",76.7 ng/mL
same,plasma Cave:protein-corrected JAK IC50 ratios,[10]; [14],< 1 ×
same,time at supratherapeutic plasma levels,[10]; [14],6 to 9 h
same,nonclinical:clinical AUC ratio at the NOAEL,"[10]; rabbit EFD study, 60 mg/kg/day, vs human 300 mg QD",33 fold
same,"fetal plasma concentrations, all other samples","[10]; rabbit fetuses, undetectable, limit of quantitation",< 1 ng/mL
same,concentration at 3 h,"[10]; rabbit, fetal plasma, oral, 60 mg/kg/day",1.55 ng/mL
